Data taken from article PMC5378063 (Medicinal chemistry (Shariqah (United Arab Emirates)), 2009).
≈ marks a conversion by molar mass, not a printed value.

Columns and labels:
M.bovis BCG Tokyo = test: MIC, agar dilution method; format: cell-based
M.tuberculosis H37Rv = test: MIC, agar dilution method; format: cell-based, Mycobacterium tuberculosis
M.aurum = test: MIC, agar dilution method; format: cell-based
DosS or DosR = test: DosS/DosR upregulation; format: cell-based, Mycobacterium tuberculosis; conditions: unpublished data
[1] = tested on: M.tuberculosis H37Rv RFPr; test: MIC, agar dilution method; format: cell-based, Mycobacterium tuberculosis
M.smegmatis Takeo = test: MIC, agar dilution method; format: cell-based
[2] = tested on: M.tuberculosis H37Rv INHr; test: MIC, agar dilution method; format: cell-based, Mycobacterium tuberculosis
M.fortuitum NIHJ1615 = test: MIC, agar dilution method; format: cell-based
[3] = tested on: M.intracellulare ATCC15984; test: MIC, agar dilution method; format: cell-based
M.avium Flamingo = test: MIC, agar dilution method; format: cell-based
nonreplicating Mtb = test: Killing of nonreplicating bacteria, Wayne low oxygen model; format: cell-based, Mycobacterium tuberculosis
How it was run: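 Aerobic preculture diluted 100-fold into tubes sealed with rubber septa, degassed with N₂ and held anaerobically for 24 days, into nonreplicating phase 2 of a modified Wayne model. Test compound in degassed solution was added and incubation continued for 96 h. Suspensions were then diluted and plated, grown aerobically at 37 °C, and colonies counted.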

bacterial growth = test: In vitro rescue studies with vitamin K supplementation; format: cell-based; conditions: 22a ~2μM; vitamin K even at 400 μM
[4] = 10 μg/mL, 96 h exposure after 24 days anaerobic
[5] = Mycobacterium tuberculosis variant bovis BCG, BCG
[6] = Mycobacterium tuberculosis, H37RV
[7] = Mycobacterium intracellulare, ATCC15984

C=CCN(C)CCCCCCCCOc1ccc(C(=O)c2ccc(Cl)cc2)c(O)c1 [22a, allylaminomethanone-A]
MIC (M.bovis BCG Tokyo; M.bovis BCG Tokyo, agar dilution): 3.1 µg/mL (≈ 7.21 µM) | MIC (M.tuberculosis H37Rv; M.tuberculosis H37Rv, agar dilution): 1.0 µg/mL (≈ 2.33 µM) | MIC (M.aurum): 6.3 µg/mL (≈ 14.7 µM) | upregulation of DosS or DosR (DosS or DosR): did not upregulate | MIC ([1]; M.tuberculosis H37Rv RFPr, agar dilution): 1.5 µg/mL (≈ 3.49 µM) | MIC (M.smegmatis Takeo): 12.5 µg/mL (≈ 29.1 µM) | MIC ([2]; M.tuberculosis H37Rv INHr, agar dilution): 1.5 µg/mL (≈ 3.49 µM) | MIC (M.fortuitum NIHJ1615): 12.5 µg/mL (≈ 29.1 µM) | MIC ([3]; M.intracellulare ATCC15984, agar dilution): 6.3 µg/mL (≈ 14.7 µM) | MIC (M.avium Flamingo; M.avium Flamingo, agar dilution): 6.3 µg/mL (≈ 14.7 µM) | more effective in killing nonreplicating bacteria than ethambutol (nonreplicating Mtb; [4]): 320 fold | more effective in killing nonreplicating bacteria than isoniazid (nonreplicating Mtb; [4]): 180 fold | more effective in killing nonreplicating bacteria than rifampicin (nonreplicating Mtb; [4]): 3 fold | colonies after treatment of nonreplicating Mtb (nonreplicating Mtb; 50 μg/mL, 96 h exposure): no countable colonies | rescue of bacterial growth by supplementation with vitamin K (bacterial growth): not completely rescued

NNC(=O)c1ccncc1 [INH, isoniazid]
MIC (M.bovis BCG Tokyo; [5]): 0.1 µg/mL (≈ 0.729 µM) | MIC (M.tuberculosis H37Rv; [6]): 0.1 µg/mL (≈ 0.729 µM) | MIC [1, 6]: 0.05 µg/mL (≈ 0.365 µM) | MIC [2, 6]: > 25 µg/mL | MIC [3, 7]: 12.5 µg/mL (≈ 91.1 µM) | MIC (M.avium Flamingo; Mycobacterium avium): > 25 µg/mL

CO[C@H]1/C=C/O[C@@]2(C)Oc3c(C)c(O)c4c(O)c(c(/C=N/N5CCN(C)CC5)c(O)c4c3C2=O)NC(=O)/C(C)=C\C=C\[C@H](C)[C@H](O)[C@@H](C)[C@@H](O)[C@@H](C)[C@H](OC(C)=O)[C@@H]1C [RFP, rifampicin]
MIC (M.bovis BCG Tokyo; [5]): 0.1 µg/mL (≈ 0.122 µM) | MIC (M.tuberculosis H37Rv; [6]): 0.2 µg/mL (≈ 0.243 µM) | MIC [1, 6]: > 25 µg/mL | MIC [3, 7]: 3.1 µg/mL (≈ 3.77 µM) | MIC (M.avium Flamingo; Mycobacterium avium): 3.1 µg/mL (≈ 3.77 µM)
